Consider 7 molecules from ChEMBL document CHEMBL1629517, “Molecular properties prediction, synthesis and antimicrobial activity of some newer oxadiazole derivatives” (2010).

Usually MIC stands for the least concentration at which growth counts as inhibited. High values mean a need for much substance, low ones inhibition by little substance. By MBC is commonly meant the smallest concentration meeting the test's criterion for killing. One may read the MFC as the smallest concentration meeting the test's criterion for killing the fungus. A lower MFC goes with greater fungicidal potency.

≈ marks a conversion by molar mass, not a printed value.

For assay [1], the system named is Candida albicans. The assay can be described thus: Antifungal activity against Candida albicans at 200 ug/ml after 48 hrs by agar diffusion method. It counts as functional. Particulars: read-out: IZ. The gist of the method:
(§1)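 Agar well diffusion on Sabouraud agar (peptone 1 g, D-glucose 4 g, agar 2 g per 100 ml water, pH 5.7). Plates were lawned with a saline suspension of spores, excess was decanted, and plates were dried 1 h at 37 °C. Compounds in DMSO went into punched wells, and inhibition zones were measured against controls, with voriconazole as standard.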

The test system of assay [2] is Escherichia coli. Nature of the assay: Antibacterial activity against Escherichia coli ATCC 25922 after 24 hrs by broth dilution technique. It counts as functional. The conditions noted are these: ATCC 25922, 24 h. The gist of the method: (§2)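 MIC by broth dilution: nutrient broth containing logarithmic two-fold serial dilutions of compound was inoculated with about 5 × 10⁵ c.f.u. of actively dividing bacteria.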
A general note: Dilution methods test growth across graded concentrations, often in twofold steps.

Assay [3] has as its system Staphylococcus aureus. The assay can be described thus: Antibacterial activity against Staphylococcus aureus ATCC 25923 at 100 ug/ml after 24 hrs by disc-diffusion method. Particulars: ATCC 25923, 24 h, read-out: IZ. It counts as functional. On the technique in general: In agar diffusion tests the substance spreads into inoculated agar from a disc or well.
Assay [4] has as its system Pseudomonas aeruginosa. The assay can be described thus: Antibacterial activity against Pseudomonas aeruginosa ATCC 27853 at 200 ug/ml after 24 hrs by disc-diffusion method. It counts as functional. Particulars: ATCC 27853, 24 h, read-out: IZ.
The test system of assay [5] is Candida albicans. Nature of the assay: Antifungal activity against Candida albicans at 100 ug/ml after 48 hrs by agar diffusion method. The conditions noted are these: read-out: IZ. It counts as functional. The method, boiled down:
as §1

Assay [6] deals with Staphylococcus aureus. The assay can be described thus: Antibacterial activity against Staphylococcus aureus ATCC 25923 at 200 ug/ml after 24 hrs by disc-diffusion method. It counts as functional. The conditions noted are these: ATCC 25923, 24 h, read-out: IZ.
Assay [7] has as its system Staphylococcus aureus. The assay can be described thus: Antibacterial activity against Staphylococcus aureus ATCC 25923 after 24 hrs by broth dilution technique. It counts as functional. Particulars: ATCC 25923, 24 h. The gist of the method:
as §2

For assay [8], the system named is Pseudomonas aeruginosa. The assay can be described thus: Antibacterial activity against Pseudomonas aeruginosa ATCC 27853 after 24 hrs by broth dilution technique. It counts as functional. Particulars: ATCC 27853, 24 h. The method, boiled down:
as §2

In assay [9] the test system is Bacillus subtilis. The assay can be described thus: Antibacterial activity against Bacillus subtilis ATCC 6633 at 200 ug/ml after 24 hrs by disc-diffusion method. It counts as functional. The conditions noted are these: ATCC 6633, 24 h, read-out: IZ.
The subject of assay [10] is Pseudomonas aeruginosa. The assay can be described thus: Antibacterial activity against Pseudomonas aeruginosa ATCC 27853 after 18 to 24 hrs. It counts as functional.
Assay [11] concerns Escherichia coli. Nature of the assay: Antibacterial activity against Escherichia coli ATCC 25922 after 18 to 24 hrs. It counts as functional.
The test system of assay [12] is Pseudomonas aeruginosa. The assay can be described thus: Antibacterial activity against Pseudomonas aeruginosa ATCC 27853 at 100 ug/ml after 24 hrs by disc-diffusion method. It counts as functional. The conditions noted are these: ATCC 27853, 24 h, read-out: IZ.
Assay [13] has as its system Candida albicans. The assay can be described thus: Antifungal activity against Candida albicans after 48 hrs. It counts as functional.
For assay [14], the system named is Escherichia coli. The assay can be described thus: Antibacterial activity against Escherichia coli ATCC 25922 at 200 ug/ml after 24 hrs by disc-diffusion method. It counts as functional. The conditions noted are these: ATCC 25922, 24 h, read-out: IZ.
In assay [15] the test system is Bacillus subtilis. Nature of the assay: Antibacterial activity against Bacillus subtilis ATCC 6633 at 100 ug/ml after 24 hrs by disc-diffusion method. It counts as functional. Particulars: ATCC 6633, 24 h, read-out: IZ.
In assay [16] the test system is Staphylococcus aureus. The assay can be described thus: Antibacterial activity against Staphylococcus aureus ATCC 25923 after 18 to 24 hrs. It counts as functional.
Assay [17] relates to Escherichia coli. Nature of the assay: Antibacterial activity against Escherichia coli ATCC 25922 at 100 ug/ml after 24 hrs by disc-diffusion method. Particulars: ATCC 25922, 24 h, read-out: IZ. It counts as functional.
In assay [18] the test system is Aspergillus niger. Nature of the assay: Antifungal activity against Aspergillus niger at 200 ug/ml after 48 hrs by agar diffusion method. It counts as functional. Particulars: read-out: IZ. The method, boiled down: as §1
The subject of assay [19] is Bacillus subtilis. Nature of the assay: Antibacterial activity against Bacillus subtilis ATCC 6633 after 24 hrs by broth dilution technique. It counts as functional. The conditions noted are these: ATCC 6633, 24 h. The gist of the method:
as §2

For assay [20], the system named is Aspergillus niger. The assay can be described thus: Antifungal activity against Aspergillus niger at 100 ug/ml after 3 to 4 days by agar diffusion method. Particulars: read-out: IZ.
Assay [21] relates to Bacillus subtilis. The assay can be described thus: Antibacterial activity against Bacillus subtilis ATCC 6633 after 18 to 24 hrs. It counts as functional.
Assay [22] has as its system Aspergillus niger. The assay can be described thus: Antifungal activity against Aspergillus niger after 48 hrs. It counts as functional.

In the case of `COc1cc(/C=C/C(=O)c2ccc(O)cc2)ccc1OCc1nnc(-c2ccc(Cl)cc2)o1`, the zone of inhibition at 200 µg/mL is 17 mm in assay [1]; 23 mm in [4]; 15 mm in assay [6]; 13 mm in assay [9]; 18 mm in [14]; 21 mm in assay [18]. The minimal inhibitory concentration (MIC) in [2] was found to be 25 µg/mL (≈ 54 µM); in assay [7] it was 25 µg/mL (≈ 54 µM); in [8], 25 µg/mL (≈ 54 µM); in [13], 12.5 µg/mL (≈ 27 µM); in assay [19], 12.5 µg/mL (≈ 27 µM). Further, the zone of inhibition at 100 µg/mL in assay [3] turned out to be 13 mm; in [5], 14 mm; in [12], 22 mm; in assay [15] it was 11 mm; in [17], 16 mm; in assay [20], 18 mm. Also, the MBC in [10] worked out at 100 µg/mL (≈ 216 µM); in assay [11], 50 µg/mL (≈ 108 µM); in [16], 100 µg/mL (≈ 216 µM); in assay [21] it was 25 µg/mL (≈ 54 µM). Besides, the MFC in assay [13] was 25 µg/mL (≈ 54 µM).
As to `COc1cc(/C=C/C(=O)c2ccccc2)ccc1OCc1nnc(-c2ccc(C)cc2)o1`, the zone of inhibition at 200 µg/mL amounted to 16 mm in assay [1]; 25 mm in [4]; 16 mm in [6]; 14 mm in assay [9]; 21 mm in assay [14]; 22 mm in assay [18]. For the same molecule, the MIC stood at 6 µg/mL (≈ 14.1 µM) in [2]; 6 µg/mL (≈ 14.1 µM) in assay [7]; 12.5 µg/mL (≈ 29.3 µM) in assay [8]; 12.5 µg/mL (≈ 29.3 µM) in assay [13]; 6 µg/mL (≈ 14.1 µM) in assay [19]. In addition, the zone of inhibition at 100 µg/mL in assay [3] turned out to be 15 mm; in [5] it was 15 mm; in [12], 23 mm; in assay [15] it was 12 mm; in assay [17], 19 mm; in [20], 20 mm. In addition, the MBC in [10] is 50 µg/mL (≈ 117 µM); in [11], 25 µg/mL (≈ 58.6 µM); in assay [16], 25 µg/mL (≈ 58.6 µM); in [21], 12.5 µg/mL (≈ 29.3 µM). In assay [13], this molecule had an MFC of 25 µg/mL (≈ 58.6 µM).
Turning to `C[C@@H](c1ncncc1F)[C@](O)(Cn1cncn1)c1ccc(F)cc1F` [VORICONAZOLE], the zone of inhibition at 200 µg/mL in [1] is 26 mm; in assay [18], 30 mm. The zone of inhibition at 100 µg/mL in assay [5] turned out to be 24 mm; in assay [20], 28 mm. In addition, the MFC in [13] and in [22] was 12.5 µg/mL (≈ 35.8 µM) in each case. Moreover, the MIC in [13] and in assay [22] was 6 µg/mL (≈ 17.2 µM) throughout.
Regarding `O=C(O)c1cn(C2CC2)c2cc(N3CCNCC3)c(F)cc2c1=O` [CIPROFLOXACIN], the MIC in assay [2], in [7], in [8] and in [19] was 6 µg/mL (≈ 18.1 µM) each time. Also, the zone of inhibition at 100 µg/mL in assay [3] is 23 mm; in assay [12] it was 32 mm; in [15], 21 mm. Besides, the zone of inhibition at 200 µg/mL in [4] came to 33 mm; in assay [6], 24 mm; in [9] it was 22 mm; in assay [14] it was 27 mm. In addition, the minimal bactericidal concentration (MBC) in assay [10], in assay [11], in assay [16] and in assay [21] was 12.5 µg/mL (≈ 37.7 µM) in each case.
Regarding `COc1cc(/C=C/C(=O)c2ccc(O)cc2)ccc1OCc1nnc(-c2ccc([N+](=O)[O-])cc2)o1`, the zone of inhibition at 200 µg/mL amounted to 15 mm in [1]; 23 mm in [4]; 13 mm in assay [6]; 11 mm in [9]; 17 mm in assay [14]; 19 mm in assay [18]. The MIC in assay [2] came out at 50 µg/mL (≈ 106 µM); in assay [7] it was 25 µg/mL (≈ 52.8 µM); in assay [8] it was 12.5 µg/mL (≈ 26.4 µM); in assay [22], 25 µg/mL (≈ 52.8 µM); in [19] it was 12.5 µg/mL (≈ 26.4 µM). The zone of inhibition at 100 µg/mL in assay [3] is 12 mm; in [5], 13 mm; in [12], 21 mm; in [15] it was 10 mm; in assay [17], 15 mm; in assay [20] it was 17 mm. Further, the MBC worked out at 100 µg/mL (≈ 211 µM) in assay [10], 100 µg/mL (≈ 211 µM) in assay [11], 50 µg/mL (≈ 106 µM) in [16] and 50 µg/mL (≈ 106 µM) in assay [21]. In addition, in assay [22], the MFC was determined as 100 µg/mL (≈ 211 µM).
For `COc1ccc(C(=O)/C=C/c2ccc(OCc3nnc(-c4ccc(Cl)cc4)o3)c(OC)c2)cc1`, the zone of inhibition at 200 µg/mL in assay [1] is 17 mm; in [4] it was 24 mm; in [6], 15 mm; in assay [9], 13 mm; in assay [14] it was 19 mm; in assay [18] it was 21 mm. Also, the MIC in assay [2], in assay [7], in assay [8], in [22] and in assay [19] was 12.5 µg/mL (≈ 26.2 µM) throughout. Moreover, the zone of inhibition at 100 µg/mL in [3] came to 14 mm; in assay [5] it was 16 mm; in assay [12], 22 mm; in assay [15], 12 mm; in assay [17] it was 17 mm; in [20] it was 19 mm. The MBC in assay [10] is 100 µg/mL (≈ 210 µM); in assay [11], 100 µg/mL (≈ 210 µM); in assay [16] it was 50 µg/mL (≈ 105 µM); in assay [21], 50 µg/mL (≈ 105 µM). Besides, the MFC in [22] is 50 µg/mL (≈ 105 µM).
As for `COc1cc(/C=C/C(=O)c2ccc(O)cc2)ccc1OCc1nnc(-c2ccc(C)cc2)o1`, the zone of inhibition at 200 µg/mL in assay [1] turned out to be 17 mm; in assay [4], 25 mm; in assay [6] it was 17 mm; in [9], 14 mm; in [14], 20 mm; in [18], 23 mm. For the same molecule, the MIC in assay [2] amounted to 12.5 µg/mL (≈ 28.3 µM); in assay [7] it was 25 µg/mL (≈ 56.5 µM); in [8] it was 25 µg/mL (≈ 56.5 µM); in assay [13] it was 25 µg/mL (≈ 56.5 µM); in assay [19] it was 12.5 µg/mL (≈ 28.3 µM). Besides, the zone of inhibition at 100 µg/mL in [3] is 15 mm; in [5], 15 mm; in [12], 23 mm; in assay [15], 12 mm; in assay [17] it was 19 mm; in [20], 20 mm. The MBC came to 100 µg/mL (≈ 226 µM) in assay [10], 25 µg/mL (≈ 56.5 µM) in assay [11], 50 µg/mL (≈ 113 µM) in assay [16] and 25 µg/mL (≈ 56.5 µM) in assay [21]. The MFC in assay [13] came to 100 µg/mL (≈ 226 µM).
